A word on the inhibition: it is the drop in the measured response relative to a control, in per cent. The term Ki denotes the dissociation constant of the complex between target and ligand, obtained from inhibition or displacement. For orientation: Kb means the equilibrium dissociation constant of an antagonist, usually derived from a functional assay.

Consider 18 compounds from ChEMBL document CHEMBL4038346, “Effect of Nitrogen Atom Substitution in A3 Adenosine Receptor Binding: N-(4,6-Diarylpyridin-2-yl)acetamides as Potent and Selective Antagonists” (J Med Chem, 2017).

The source made the active and inactive calls. No cut-off for these calls is given here.

For test [1], the target named is T1, Adenosine receptor A2a (Homo sapiens, UniProt P29274). Briefly: Displacement of [3H]ZM241385 from human adenosine A2A receptor expressed in human HeLa cell membranes at 1 uM after 30 mins relative to control. For orientation: Displacement assays read how much labelled ligand stays bound in the presence of the test substance.
T1 sequence (P29274 whole entry): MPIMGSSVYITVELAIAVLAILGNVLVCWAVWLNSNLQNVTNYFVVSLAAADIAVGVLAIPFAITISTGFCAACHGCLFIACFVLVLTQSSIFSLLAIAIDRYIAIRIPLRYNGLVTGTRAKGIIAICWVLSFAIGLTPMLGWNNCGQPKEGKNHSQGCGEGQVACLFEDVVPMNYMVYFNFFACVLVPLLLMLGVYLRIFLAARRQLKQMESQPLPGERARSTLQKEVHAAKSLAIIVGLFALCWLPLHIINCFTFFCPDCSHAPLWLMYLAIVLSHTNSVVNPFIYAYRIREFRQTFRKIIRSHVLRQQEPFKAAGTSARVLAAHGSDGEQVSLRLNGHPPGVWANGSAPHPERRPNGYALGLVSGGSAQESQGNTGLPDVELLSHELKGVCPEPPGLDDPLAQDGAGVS
Test [2] deals with T2, Adenosine receptor A3 (Homo sapiens) (UniProt P0DMS8).
T2 sequence (whole entry): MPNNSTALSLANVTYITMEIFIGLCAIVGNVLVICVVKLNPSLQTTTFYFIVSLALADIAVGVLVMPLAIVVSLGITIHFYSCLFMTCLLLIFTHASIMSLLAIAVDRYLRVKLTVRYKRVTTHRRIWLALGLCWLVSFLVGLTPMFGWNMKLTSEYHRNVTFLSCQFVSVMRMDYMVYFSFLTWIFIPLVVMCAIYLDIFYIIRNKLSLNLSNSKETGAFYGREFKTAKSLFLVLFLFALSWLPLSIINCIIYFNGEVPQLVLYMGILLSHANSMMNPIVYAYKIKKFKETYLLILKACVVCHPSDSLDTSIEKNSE
In words: (§1) Displacement of [3H]NECA from human adenosine A3 receptor expressed in human HeLa cell membranes after 180 mins.

Test [3] concerns the target T3, Adenosine receptor A1 (Homo sapiens, UniProt P30542).
T3 sequence (P30542 whole entry): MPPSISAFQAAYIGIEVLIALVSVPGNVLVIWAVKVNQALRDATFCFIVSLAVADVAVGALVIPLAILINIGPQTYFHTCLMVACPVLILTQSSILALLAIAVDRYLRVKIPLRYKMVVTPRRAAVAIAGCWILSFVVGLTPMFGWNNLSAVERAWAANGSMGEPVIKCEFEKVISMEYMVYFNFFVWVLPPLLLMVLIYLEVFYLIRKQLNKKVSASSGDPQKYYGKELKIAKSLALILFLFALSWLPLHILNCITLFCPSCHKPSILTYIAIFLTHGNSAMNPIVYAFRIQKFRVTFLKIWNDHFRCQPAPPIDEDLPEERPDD
Briefly: Displacement of [3H]DPCPX from human adenosine A1 receptor expressed in CHO cell membranes after 60 mins.

Test [4] has as its target T4, Adenosine receptor A2b (Homo sapiens, UniProt P29275).
T4 sequence (P29275 whole entry): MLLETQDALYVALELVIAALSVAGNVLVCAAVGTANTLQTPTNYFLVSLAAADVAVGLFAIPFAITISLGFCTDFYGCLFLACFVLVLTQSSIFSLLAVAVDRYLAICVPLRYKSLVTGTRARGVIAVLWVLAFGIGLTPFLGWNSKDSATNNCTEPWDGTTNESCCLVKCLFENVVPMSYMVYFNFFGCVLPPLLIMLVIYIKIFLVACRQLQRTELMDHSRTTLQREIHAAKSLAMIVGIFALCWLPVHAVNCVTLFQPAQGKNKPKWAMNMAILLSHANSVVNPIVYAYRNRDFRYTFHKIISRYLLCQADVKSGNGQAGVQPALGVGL
In words: Displacement of [3H]DPCPX from human adenosine A2B receptor expressed in HEK293 cell membranes after 30 mins.

Test [5] has as its target T5, Adenosine receptor A3 (Homo sapiens, UniProt P0DMS8).
T5 sequence (P0DMS8 whole entry): T2 sequence (whole entry)
The description is as §1.

In test [6] the target is T6, Adenosine receptor A1 (Homo sapiens) (UniProt P30542).
T6 sequence (whole entry): T3 sequence (P30542 whole entry)
Briefly: Displacement of [3H]DPCPX from human adenosine A1 receptor expressed in CHO cell membranes at 1 uM after 60 mins relative to control.

Test [7] concerns the target T7, Adenosine receptor A2b (Homo sapiens) (UniProt P29275).
T7 sequence (whole entry): T4 sequence (P29275 whole entry)
Briefly: Displacement of [3H]DPCPX from human adenosine A2B receptor expressed in HEK293 cell membranes at 1 uM after 30 mins relative to control.

The target in test [8] is T2, Adenosine receptor A3 (Homo sapiens). In words: Antagonist activity at human adenosine A3 receptor expressed in CHO cells assessed as decrease in NECA-induced inhibition of forskolin-stimulated cAMP formation preincubated for 15 mins followed by NECA addition for 10 mins and subsequent forskolin challenge for 5 mins by enzyme immunoassay. The test is classed as functional, cell-based. In a few lines:
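CHO-A3 cells seeded at 20 000/well in DMEM-F12 with 10% FCS and 1% L-glutamine, grown 24 h at 37 °C, 5% CO2. Washed, then preincubated 15 min at 37 °C in DMEM-F12/25 mM HEPES pH 7.4 with 30 μM rolipram plus antagonist.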
A general note: Cyclic AMP is a second messenger, typically raised through Gs and lowered through Gi signalling.

In test [9] the target is Adenosine receptors; A1 & A3 (Homo sapiens) (UniProt P30542+P0DMS8). Briefly: Selectivity ratio of Ki for human adenosine A1 receptor expressed in CHO cell membranes to Ki for human adenosine A3 receptor expressed in human HeLa cell membranes. The test is classed as cell-based.
Test [10] concerns the target T1, Adenosine receptor A2a. In words: Displacement of [3H]ZM241385 from human adenosine A2A receptor expressed in human HeLa cell membranes after 30 mins.

In turn, `CC(=O)Nc1cc(-c2ccc(C(C)=O)cc2)cc(-c2ccc(C(C)=O)cc2)n1` came in with an inhibition in test [1] of 4%.
Compound `COc1ccc(-c2cc(NC(C)=O)nc(-c3ccc(OC)cc3OC)c2)c(OC)c1` had an inhibition in [1] of 2%.
In [1], `COc1ccc(-c2cc(NC(C)=O)nc(-c3ccc(OC)cc3)c2)cc1` showed an inhibition of 15%.
Turning to `COc1ccccc1-c1cc(NC(C)=O)nc(-c2ccccc2OC)n1`, the inhibition entry in [2] was “Active”.
As for `CC(=O)Nc1cc(-c2ccccc2)cc(-c2ccccc2)n1`, the figures for the Ki in [3], in [4] and in [5] were 21.1 nM, 51.2 nM and 98.5 nM, respectively. Besides, the inhibition in test [1] turned out to be 49%.
In turn, `CC(=O)Nc1cc(-c2ccc(OC(F)(F)F)cc2)cc(-c2ccc(OC(F)(F)F)cc2)n1` had an inhibition in [1] of 1%.
For `CSc1ccc(-c2cc(NC(C)=O)nc(-c3ccc(SC)cc3)c2)cc1`, in test [1], the inhibition turned out to be 2%.
`COc1cc(OC)cc(-c2cc(NC(C)=O)nc(-c3cc(OC)cc(OC)c3)c2)c1`: the inhibition in test [1] is 2%.
Still for that read-out and setting: under `COc1cccc(OC)c1-c1cc(NC(C)=O)nc(-c2c(OC)cccc2OC)c1` stands 1%.
With `COc1cccc(-c2cc(NC(C)=O)nc(-c3cccc(OC)c3)c2)c1`, the inhibition constant (Ki) in test [3] was 239 nM. Further, the inhibition in test [1] came to 21%.
`CC(=O)Nc1cc(-c2ccc(C(C)=O)cc2)nc(-c2ccc(C(C)=O)cc2)n1`: the inhibition entry in test [2] is “Active”.
In test [1], `CC(=O)Nc1cc(-c2ccc(C)cc2)cc(-c2ccc(C)cc2)n1` registered an inhibition of 1%.
The compound `COc1cc(-c2cc(NC(C)=O)nc(-c3cc(OC)c(OC)c(OC)c3)c2)cc(OC)c1OC` came in with an inhibition constant (Ki) in [5] of 116 nM. In addition, the inhibition was determined as 8% in test [6], 15% in test [1] and 4% in test [7].
As to `CC(=O)Nc1cc(-c2ccc3c(c2)OCO3)cc(-c2ccc3c(c2)OCO3)n1`, the figures for the inhibition constant Ki in [3] and in test [5] were 91.1 nM and 2.8 nM, respectively. Also, the inhibition worked out at 9% in test [1] and 27% in [7]. Besides, the antagonist dissociation constant (Kb) in [8] is 1.9 nM. The Ratio Ki in test [9] turned out to be 30.
`COc1ccc(OC)c(-c2cc(NC(C)=O)nc(-c3cc(OC)ccc3OC)c2)c1` yielded an inhibitory constant (Ki) in test [5] of 35.2 nM. In addition, the figures for the inhibition in [6], in [1] and in test [7] were 3%, 3% and 1%, respectively.
As for `COc1ccccc1-c1cc(NC(C)=O)nc(-c2ccccc2OC)c1`, in test [5], the Ki worked out at 781 nM. Besides, the inhibition in test [6] was 8%; in test [1], 1%; in test [7], 19%.
`COc1ccc(-c2cc(NC(C)=O)nc(-c3ccc(OC)c(OC)c3)c2)cc1OC` gave an inhibition in test [1] of 1%.
`COc1cccc(-c2cc(NC(C)=O)nc(-c3cccc(OC)c3OC)c2)c1OC` showed an inhibition constant (Ki) in test [10] of 353 nM.
